In ChEMBL document CHEMBL2375290, “Nonclassical antifolates, part 3: synthesis, biological evaluation and molecular modeling study of some new 2-heteroarylthio-quinazolin-4-ones” (Eur J Med Chem, 2013):
Converted amounts (≈) assume the structure as drawn.

Tests used:
Staphylococcus aureus [1] = assay: Antimicrobial activity against Staphylococcus aureus after 24 hrs by micro-dilution susceptibility method; type: functional
Summary of the method: (§1)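 Broth microdilution in Müller-Hinton broth against S. aureus IFO 3060, B. subtilis IFO 3007, E. coli IFO 3301 and P. aeruginosa IFO 3448. These are the same standard strains used in the disc-diffusion primary screen. Compounds were solubilized in DMSO. MIC recorded as the minimal inhibitory concentration.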

Micrococcus luteus [2] = assay: Antimicrobial activity against Micrococcus luteus at 100 ug after 24 hrs by agar disc diffusion method; type: functional
Summary of the method: (§2)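 Agar disc diffusion on Müller-Hinton agar. Sterile 8 mm filter-paper discs were moistened with the compound in DMSO. Strains were B. subtilis IFO 3007 and M. luteus IFO 3232. Plates were incubated at 37 °C, and growth-inhibition zone diameters were measured in mm after 24 h. DMSO served as the solvent control.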

Bacillus subtilis [3] = assay: Antimicrobial activity against Bacillus subtilis at 100 ug after 24 hrs by agar disc diffusion method; type: functional; summary of the method: as §2
Bacillus subtilis [4] = assay: Antimicrobial activity against Bacillus subtilis after 24 hrs by micro-dilution susceptibility method; type: functional; summary of the method: as §1
Micrococcus luteus [5] = assay: Antimicrobial activity against Micrococcus luteus after 24 hrs by micro-dilution susceptibility method; type: functional
Summary of the method: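 MIC by broth microdilution in Müller-Hinton broth against M. luteus IFO 3232, the same strain used in the disc-diffusion primary screen.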

Pseudomonas aeruginosa [6] = assay: Antimicrobial activity against Pseudomonas aeruginosa after 24 hrs by micro-dilution susceptibility method; type: functional; summary of the method: as §1
Pseudomonas aeruginosa [7] = assay: Antimicrobial activity against Pseudomonas aeruginosa at 100 ug after 24 hrs by agar disc diffusion method; type: functional; conditions: read-out: DIZ
Escherichia coli [8] = assay: Antimicrobial activity against Escherichia coli at 100 ug after 24 hrs by agar disc diffusion method; type: functional; conditions: read-out: DIZ
Staphylococcus aureus [9] = assay: Antimicrobial activity against Staphylococcus aureus at 100 ug after 24 hrs by agar disc diffusion method; type: functional; conditions: read-out: DIZ
Escherichia coli [10] = assay: Antimicrobial activity against Escherichia coli after 24 hrs by micro-dilution susceptibility method
SN12C = assay: Cytotoxicity against human SN12C cells at 10 uM after 48 hrs by coulter counter analysis; type: functional; conditions: read-out: GI
CCRF-CEM = assay: Cytotoxicity against human CCRF-CEM cells at 10 uM after 48 hrs by coulter counter analysis; type: functional; conditions: read-out: GI
UACC-62 = assay: Cytotoxicity against human UACC62 cells at 10 uM after 48 hrs by coulter counter analysis; type: functional; conditions: UACC-62, 48 h, read-out: GI
PC-3 = assay: Cytotoxicity against human PC3 cells at 10 uM after 48 hrs by coulter counter analysis; type: functional; conditions: PC-3, 48 h, read-out: GI
MDA-MB-435 = assay: Cytotoxicity against human MDA-MB-435 cells at 10 uM after 48 hrs by coulter counter analysis; type: functional; conditions: MDA-MB-435, 48 h, read-out: GI
[11] = Cytotoxicity against human NCI-ADR-RES cells at 10 uM after 48 hrs by coulter counter analysis; type: functional; conditions: read-out: GI
SK-MEL-5 = assay: Cytotoxicity against human SK-MEL-5 cells at 10 uM after 48 hrs by coulter counter analysis; type: functional; conditions: SK-MEL-5, 48 h, read-out: GI
SNB-75 = assay: Cytotoxicity against human SNB75 cells at 10 uM after 48 hrs by coulter counter analysis; type: functional; conditions: SNB-75, 48 h, read-out: GI
Staphylococcus aureus [12] = assay: Antimicrobial activity against Staphylococcus aureus at 200 ug after 24 hrs by agar disc diffusion method; type: functional; conditions: read-out: DIZ
RPMI-8226 = assay: Cytotoxicity against human RPMI8226 cells at 10 uM after 48 hrs by coulter counter analysis; type: functional; conditions: RPMI-8226, 48 h, read-out: GI
SNB-19 = assay: Cytotoxicity against human SNB19 cells at 10 uM after 48 hrs by coulter counter analysis; type: functional; conditions: SNB-19, 48 h, read-out: GI
SR = assay: Cytotoxicity against human SR cells at 10 uM after 48 hrs by coulter counter analysis; type: functional; conditions: read-out: GI
SF-295 = assay: Cytotoxicity against human SF295 cells at 10 uM after 48 hrs by coulter counter analysis; type: functional; conditions: SF-295, 48 h, read-out: GI
MCF7 = assay: Cytotoxicity against human MCF7 cells at 10 uM after 48 hrs by coulter counter analysis; type: functional; conditions: MCF7, 48 h, read-out: GI
Bacillus subtilis [13] = assay: Antimicrobial activity against Bacillus subtilis at 200 ug after 24 hrs by agar disc diffusion method; type: functional; conditions: read-out: DIZ
Micrococcus luteus [14] = assay: Antimicrobial activity against Micrococcus luteus at 200 ug after 24 hrs by agar disc diffusion method; type: functional; conditions: read-out: DIZ
Pseudomonas aeruginosa [15] = assay: Antimicrobial activity against Pseudomonas aeruginosa at 200 ug after 24 hrs by agar disc diffusion method; type: functional; conditions: read-out: DIZ
Escherichia coli [16] = assay: Antimicrobial activity against Escherichia coli at 200 ug after 24 hrs by agar disc diffusion method; type: functional; conditions: read-out: DIZ
UO-31 = assay: Cytotoxicity against human UO31 cells at 10 uM after 48 hrs by coulter counter analysis; type: functional; conditions: UO-31, 48 h, read-out: GI
LOX IMVI = assay: Cytotoxicity against human LOXIMVI cells at 10 uM after 48 hrs by coulter counter analysis; type: functional; conditions: read-out: GI
T47D = assay: Cytotoxicity against human T47D cells at 10 uM after 48 hrs by coulter counter analysis; type: functional; conditions: read-out: GI
RXF 393 = assay: Cytotoxicity against human RXF393 cells at 10 uM after 48 hrs by coulter counter analysis; type: functional; conditions: RXF 393, 48 h, read-out: GI
[17] = Cytotoxicity against human EKVX cells at 10 uM after 48 hrs by coulter counter analysis; type: functional; conditions: read-out: GI
MDA-MB-231 = assay: Cytotoxicity against human MDA-MB-231 cells at 10 uM after 48 hrs by coulter counter analysis; type: functional; conditions: MDA-MB-231, 48 h, read-out: GI
Dihydrofolate reductase = target: T1, Dihydrofolate reductase (Bos taurus, UniProt P00376); assay: Inhibition of bovine DHFR after 2 mins by spectrophotometry
T1 sequence (P00376 whole entry): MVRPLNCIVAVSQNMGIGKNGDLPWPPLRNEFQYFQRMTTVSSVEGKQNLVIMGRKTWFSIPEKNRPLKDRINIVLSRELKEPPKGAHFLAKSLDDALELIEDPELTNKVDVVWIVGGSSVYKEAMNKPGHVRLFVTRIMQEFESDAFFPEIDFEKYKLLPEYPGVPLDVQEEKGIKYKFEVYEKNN

MOLT-4 = assay: Cytotoxicity against human MOLT4 cells at 10 uM after 48 hrs by coulter counter analysis; type: functional; conditions: MOLT-4, 48 h, read-out: GI
NCI-H23 = assay: Cytotoxicity against human NCI-H23 cells at 10 uM after 48 hrs by coulter counter analysis; type: functional; conditions: NCI-H23, 48 h, read-out: GI
HL-60(TB) = assay: Cytotoxicity against human HL-60(TB) cells at 10 uM after 48 hrs by coulter counter analysis; type: functional; conditions: HL-60, 48 h, read-out: GI
NCI-H226 = assay: Cytotoxicity against human NCI-H226 cells at 10 uM after 48 hrs by coulter counter analysis; type: functional; conditions: NCI-H226, 48 h, read-out: GI
IGROV-1 = assay: Cytotoxicity against human IGROV1 cells at 10 uM after 48 hrs by coulter counter analysis; type: functional; conditions: IGROV-1, 48 h, read-out: GI
A549 = assay: Cytotoxicity against human A549/ATCC cells at 10 uM after 48 hrs by coulter counter analysis; type: functional; conditions: A549, 48 h, read-out: GI
OVCAR-4 = assay: Cytotoxicity against human OVCAR4 cells at 10 uM after 48 hrs by coulter counter analysis; type: functional; conditions: OVCAR-4, 48 h, read-out: GI
NCI-H522 = assay: Cytotoxicity against human NCI-H522 cells at 10 uM after 48 hrs by coulter counter analysis; type: functional; conditions: NCI-H522, 48 h, read-out: GI
Hs-578T = assay: Cytotoxicity against human Hs578T cells at 10 uM after 48 hrs by coulter counter analysis; type: functional; conditions: read-out: GI
A498 = assay: Cytotoxicity against human A498 cells at 10 uM after 48 hrs by coulter counter analysis; type: functional; conditions: A498, 48 h, read-out: GI
CAKI-1 = assay: Cytotoxicity against human Caki1 cells at 10 uM after 48 hrs by coulter counter analysis; type: functional; conditions: CAKI-1, 48 h, read-out: GI
Malme-3M = assay: Cytotoxicity against human MALME-3M cells at 10 uM after 48 hrs by coulter counter analysis; type: functional; conditions: read-out: GI

GENTAMICIN
MIC (Staphylococcus aureus [1]): 2 µg/mL | inhibition zone (IZ) (Micrococcus luteus [2]): 18 mm | inhibition zone (IZ) (Bacillus subtilis [3]): 25 mm | MIC (Bacillus subtilis [4]): 2 µg/mL | MIC (Micrococcus luteus [5]): 2 µg/mL | MIC (Pseudomonas aeruginosa [6]): 1 µg/mL

CC(=O)NS(=O)(=O)c1ccc(N)cc1 [SULFACETAMIDE]
MIC (Staphylococcus aureus [1]): 2 µg/mL (≈ 9.34 µM) | zone of inhibition at 100 µg/disc (Micrococcus luteus [2]; read-out: DIZ): 18 mm | zone of inhibition at 100 µg/disc (Pseudomonas aeruginosa [7]): 25 mm | zone of inhibition at 100 µg/disc (Bacillus subtilis [3]; read-out: DIZ): 22 mm | MIC (Bacillus subtilis [4]): 2 µg/mL (≈ 9.34 µM) | zone of inhibition at 100 µg/disc (Escherichia coli [8]): 28 mm | zone of inhibition at 100 µg/disc (Staphylococcus aureus [9]): 20 mm | MIC (Micrococcus luteus [5]): 2 µg/mL (≈ 9.34 µM) | MIC (Pseudomonas aeruginosa [6]): 2 µg/mL (≈ 9.34 µM) | MIC (Escherichia coli [10]): 1 µg/mL (≈ 4.67 µM)

COc1cc2nc(Sc3ncccc3C(=O)O)n(-c3ccccc3)c(=O)c2cc1OC
inhibition of growth at 10 µM (SN12C): < 10% | inhibition of growth at 10 µM (CCRF-CEM): < 10% | inhibition of growth at 10 µM (UACC-62): < 10% | MIC (Staphylococcus aureus [1]): 4 µg/mL (≈ 9.19 µM) | inhibition of growth at 10 µM (PC-3): < 10% | inhibition of growth at 10 µM (MDA-MB-435): < 10% | inhibition of growth at 10 µM [11]: < 10% | inhibition of growth at 10 µM (SK-MEL-5): < 10% | inhibition of growth at 10 µM (SNB-75): < 10% | zone of inhibition at 200 µg/disc (Staphylococcus aureus [12]): 20 mm | inhibition of growth at 10 µM (RPMI-8226): < 10% | inhibition of growth at 10 µM (SNB-19): < 10% | inhibition of growth at 10 µM (SR): < 10% | inhibition of growth at 10 µM (SF-295): < 10% | MIC (Bacillus subtilis [4]): 4 µg/mL (≈ 9.19 µM) | inhibition of growth at 10 µM (MCF7): < 10% | zone of inhibition at 200 µg/disc (Bacillus subtilis [13]): 22 mm | zone of inhibition at 200 µg/disc (Micrococcus luteus [14]): 15 mm | zone of inhibition at 200 µg/disc (Pseudomonas aeruginosa [15]): 8 mm | zone of inhibition at 200 µg/disc (Escherichia coli [16]): 22 mm | inhibition of growth at 10 µM (UO-31): 12% | inhibition of growth at 10 µM (LOX IMVI): < 10% | inhibition of growth at 10 µM (T47D): < 10% | inhibition of growth at 10 µM (RXF 393): < 10% | inhibition of growth at 10 µM [17]: < 10% | inhibition of growth at 10 µM (MDA-MB-231): < 10% | IC50 (Dihydrofolate reductase): 7 µM | inhibition of growth at 10 µM (MOLT-4): < 10% | inhibition of growth at 10 µM (NCI-H23): < 10% | inhibition of growth at 10 µM (HL-60(TB)): < 10% | inhibition of growth at 10 µM (NCI-H226): 12% | inhibition of growth at 10 µM (IGROV-1): < 10% | inhibition of growth at 10 µM (A549): < 10% | inhibition of growth at 10 µM (OVCAR-4): < 10% | inhibition of growth at 10 µM (NCI-H522): 11.4% | inhibition of growth at 10 µM (Hs-578T): < 10% | MIC (Escherichia coli [10]): 2 µg/mL (≈ 4.59 µM) | inhibition of growth at 10 µM (A498): < 10% | inhibition of growth at 10 µM (CAKI-1): 17.7% | inhibition of growth at 10 µM (Malme-3M): < 10%
